Measured values: ChEMBL document CHEMBL4715748, “Synthesis and biological investigation of new equatorial (β) stereoisomers of 3-aminotropane arylamides with atypical antipsychotic profile” (Bioorg Med Chem, 2016)

Assays:
[1] = molecular target: 5-hydroxytryptamine receptor 2A (Rattus norvegicus, UniProt P14842); assay: Displacement of [3H]-ketanserin from rat cerebral cortex 5HT2A receptor measured after 20 mins by liquid scintillation counter method
How it was run: (§1)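 Competition binding in rat brain tissue membranes against D2, 5-HT1A and 5-HT2A sites; Ki reported as mean ± S.E.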

D(2) dopamine receptor = D(2) dopamine receptor (Rattus norvegicus, UniProt P61169); assay: Displacement of [3H] Spiperone from rat striatum dopamine D2 receptor measured after 30 mins by liquid scintillation counter method; how it was run: as §1
[2] = molecular target: T1, 5-hydroxytryptamine receptor 1A (Rattus norvegicus, UniProt P19327); assay: Displacement of [3H]-8-OH-DPAT from rat cerebral cortex 5HT1A receptor measured after 15 mins by liquid scintillation counter method
T1 sequence (P19327 whole entry): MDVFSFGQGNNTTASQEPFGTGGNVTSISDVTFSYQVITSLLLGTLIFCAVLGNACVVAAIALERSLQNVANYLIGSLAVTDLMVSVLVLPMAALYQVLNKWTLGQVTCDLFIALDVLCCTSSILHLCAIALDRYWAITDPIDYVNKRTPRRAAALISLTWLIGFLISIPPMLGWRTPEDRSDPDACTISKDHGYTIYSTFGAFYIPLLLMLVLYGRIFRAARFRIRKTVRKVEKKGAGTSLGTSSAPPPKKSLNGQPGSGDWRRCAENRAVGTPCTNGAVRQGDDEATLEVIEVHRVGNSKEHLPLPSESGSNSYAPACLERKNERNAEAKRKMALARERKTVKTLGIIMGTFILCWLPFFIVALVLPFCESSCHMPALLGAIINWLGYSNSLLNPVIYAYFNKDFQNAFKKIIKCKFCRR

5-hydroxytryptamine receptor 2A, sequence (P14842 whole entry): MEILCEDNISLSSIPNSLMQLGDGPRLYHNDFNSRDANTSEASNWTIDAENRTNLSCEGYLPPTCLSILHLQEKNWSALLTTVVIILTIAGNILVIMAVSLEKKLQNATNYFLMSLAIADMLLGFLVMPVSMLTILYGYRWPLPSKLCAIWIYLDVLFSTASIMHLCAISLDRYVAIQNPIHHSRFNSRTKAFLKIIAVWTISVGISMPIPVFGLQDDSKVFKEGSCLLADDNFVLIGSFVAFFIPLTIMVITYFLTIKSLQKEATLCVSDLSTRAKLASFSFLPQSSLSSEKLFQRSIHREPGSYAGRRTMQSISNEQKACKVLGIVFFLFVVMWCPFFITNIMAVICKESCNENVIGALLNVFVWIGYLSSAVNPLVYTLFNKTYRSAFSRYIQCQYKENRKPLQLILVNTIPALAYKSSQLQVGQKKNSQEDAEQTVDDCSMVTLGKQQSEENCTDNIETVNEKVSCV
D(2) dopamine receptor, sequence (P61169 whole entry): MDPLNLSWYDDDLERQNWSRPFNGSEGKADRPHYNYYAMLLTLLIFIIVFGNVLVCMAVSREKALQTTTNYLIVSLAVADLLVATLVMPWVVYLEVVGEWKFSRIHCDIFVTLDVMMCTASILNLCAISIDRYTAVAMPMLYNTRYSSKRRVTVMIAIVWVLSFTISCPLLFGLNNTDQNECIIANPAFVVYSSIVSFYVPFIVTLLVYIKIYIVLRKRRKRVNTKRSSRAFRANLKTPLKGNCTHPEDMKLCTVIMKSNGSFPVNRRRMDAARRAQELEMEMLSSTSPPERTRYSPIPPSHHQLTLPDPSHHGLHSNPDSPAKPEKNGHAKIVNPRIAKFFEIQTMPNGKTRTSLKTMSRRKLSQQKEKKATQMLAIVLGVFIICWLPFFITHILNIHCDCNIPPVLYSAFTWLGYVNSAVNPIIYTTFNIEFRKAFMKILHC

Compound | Ki [1] | Ki (D(2) dopamine receptor) | Ki [2]
O=C(NC1CC2CCC(C1)N2Cc1ccccn1)c1ccc2ccccc2c1 (stereo not given) | 589 nM | 2200 nM | 315 nM
O=C(NC1CC2CCC(C1)N2Cc1ccncc1)c1ccc2ccccc2c1 (stereo not given) | 1120 nM | 2700 nM | 2300 nM
Cc1ccccc1CN1C2CCC1CC(NC(=O)c1ccc3ccccc3c1)C2 (stereo not given) | 1290 nM | 118 nM | 193 nM
O=C(NC1CC2CCC(C1)N2Cc1ccccc1)c1ccc2ccccc2n1 (stereo not given) | 502 nM | 589 nM | 62.7 nM
O=C(NC1CC2CCC(C1)N2Cc1ccc(Cl)cc1)c1ccc2ccccc2c1 (stereo not given) | 397 nM | 0.4 nM | 2500 nM
O=C(NC1CC2CCC(C1)N2Cc1ccc(C(F)(F)F)cc1)c1ccc2ccccc2c1 (stereo not given) | > 10000 nM | 629 nM | 2000 nM
O=C(NC1CC2CCC(C1)N2Cc1ccccc1C(F)(F)F)c1ccc2ccccc2c1 (stereo not given) | 102 nM | 537 nM | 476 nM
O=C(NC1CC2CCC(C1)N2Cc1cccc(C(F)(F)F)c1)c1ccc2ccccc2c1 (stereo not given) | 209 nM | 217 nM | 130 nM
COc1ccc(CN2C3CCC2CC(NC(=O)c2ccc4ccccc4c2)C3)cc1 (stereo not given) | 920 nM | 0.6 nM | 2600 nM
COc1cc(C(=O)NC2CC3CCC(C2)N3Cc2ccccc2)nc2ccccc12 (stereo not given) | 495 nM | > 10000 nM | 30.5 nM
O=C(NC1CC2CCC(C1)N2Cc1ccccc1F)c1ccc2ccccc2c1 (stereo not given) | 106 nM | 715 nM | 365 nM
O=C(NC1CC2CCC(C1)N2Cc1ccc(Br)cc1)c1ccc2ccccc2c1 (stereo not given) | 326 nM | 4.5 nM | 230 nM
O=C(NC1CC2CCC(C1)N2Cc1ccccc1Br)c1ccc2ccccc2c1 (stereo not given) | 136 nM | 22.8 nM | 196 nM
O=C(NC1CC2CCC(C1)N2Cc1cccnc1)c1ccc2ccccc2c1 (stereo not given) | 484 nM | 2400 nM | 485 nM
Cc1ccc(CN2C3CCC2CC(NC(=O)c2ccc4ccccc4c2)C3)cc1 (stereo not given) | 854 nM | 0.4 nM | 728 nM
